Results published in ChEMBL document CHEMBL1134537, “Potent dibasic GPIIb/IIIa antagonists with reduced prolongation of bleeding time: synthesis and pharmacological evaluation of 2-oxopiperazine derivatives” (J Med Chem, 2001).

Tests used:
Assay type in all cases: functional
[1] = Dose ratio for dose causing prolongation of bleeding time to 3 times the basel value vs ID50 value of ex-vivo ADP-induced platelet aggregation.
How it was run: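 Template bleeding time and ex vivo ADP aggregation measured in male guinea pigs 90 min after starting continuous iv infusion in 0.9% saline. BT(×3) is the dose prolonging BT to 3 times basal. The ratio is BT(×3) dose divided by the ex vivo ID50 dose.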

[2] = test system: Cavia porcellus; experiment: Effect on bleeding time when a dose of 9.0 ug/kg/min was administered to guinea pig
How it was run: (§1)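 Male guinea pigs (250–400 g) received continuous iv infusion of compound in 0.9% saline, with vehicle for controls. Template BT was taken 90 min after infusion start under pentobarbital (25 mg/kg ip), with hind limb shaved the day before and a pressure cuff proximal to the site. Each animal's value is the mean of two cuts; mean ± SE, n = 3. The cut-off is 900 s.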

[3] = species on record: Cavia porcellus; experiment: Ex vivo inhibition of ADP induced aggregation in guinea pig platelets
How it was run: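 Male guinea pigs (250–400 g) were given a continuous iv infusion in 0.9% saline, with vehicle for controls. At 90 min, citrated blood was drawn from the abdominal aorta under anesthesia and PRP was prepared. Aggregation was induced with submaximal ADP and read by light transmittance. ID50 in μg/kg/min with 95% CI, n = 2–5.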

[4] = species on record: Cavia porcellus; experiment: In vitro inhibition of ADP induced aggregation in guinea pig platelets
How it was run: (§2)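 Guinea pig blood was taken by aortic puncture under pentobarbital into 3.15% citrate (1:10). PRP was adjusted to 4 × 10^5 platelets/μL and prewarmed 2 min at 37 °C with compound, stirred. Aggregation was induced with ADP (0.8–1 μM) and read as the change in light transmittance. IC50 with 95% CI.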

[5] = species on record: Homo sapiens; experiment: In vitro effect on TRAP induced human platelet aggregation
How it was run: (§3)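 Human citrated (3.8%) PRP adjusted to 3 × 10^5 platelets/μL was stirred and prewarmed 2 min at 37 °C with compound. Submaximal agonist was added (PAF, TRAP or collagen) and aggregation recorded as the change in light transmittance.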

[6] = species on record: Homo sapiens; experiment: In vitro effect on ADP induced platelet aggregation in human platelet rich plasma
How it was run: (§4)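 Human blood was collected into 3.8% citrate (1:10). PRP was adjusted to 3 × 10^5 platelets/μL and preincubated 2 min at 37 °C with compound, stirred at 1000 rpm. ADP (1–10 μM) was then added and light-transmittance aggregometry recorded. IC50 with 95% CI, n = 4.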

[7] = species on record: Homo sapiens; experiment: In vitro effect on PAF induced human platelet aggregation; how it was run: as §3
[8] = species on record: Homo sapiens; experiment: In vitro effect on ADP induced human platelet aggregation; how it was run: as §4
[9] = In vitro effect on ADP induced platelet aggregation in monkey platelet rich plasma; conditions: Cercopithecidae
How it was run: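 Monkey blood was drawn into 3.8% citrate (1:10). PRP at 3 × 10^5 platelets/μL was warmed 2 min at 37 °C with compound under stirring. Aggregation was triggered by ADP (30–40 μM) and measured by light transmittance. IC50 with 95% CI, n = 4.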

[10] = species on record: Cavia porcellus; experiment: In vitro effect on ADP induced platelet aggregation in guinea pig platelet rich plasma; how it was run: as §2
[11] = species on record: Homo sapiens; experiment: In vitro effect on collagen induced human platelet aggregation; how it was run: as §3
[12] = test system: Cavia porcellus; experiment: Effect on bleeding time when a dose of 10 ug/kg/min was administered to guinea pig; how it was run: as §1
[13] = test system: Cavia porcellus; experiment: Effect on bleeding time when a dose of 6.0 ug/kg/min was administered to guinea pig; how it was run: as §1
[14] = test system: Cavia porcellus; experiment: Effect on bleeding time when a dose of 4.0 ug/kg/min was administered to guinea pig; how it was run: as §1
[15] = test system: Cavia porcellus; experiment: Effect on bleeding time when a dose of 8.0 ug/kg/min was administered to guinea pig; how it was run: as §1
[16] = test system: Cavia porcellus; experiment: Effect on bleeding time when a dose of 6.5 ug/kg/min was administered to guinea pig; how it was run: as §1
[17] = test system: Cavia porcellus; experiment: Effect on bleeding time when a dose of 2.2 ug/kg/min was administered to guinea pig; how it was run: as §1
[18] = test system: Cavia porcellus; experiment: Effect on bleeding time when a dose of 4 ug/kg/min was administered to guinea pig; how it was run: as §1
[19] = test system: Cavia porcellus; experiment: Effect on bleeding time when a dose of 0.9 ug/kg/min was administered to guinea pig; how it was run: as §1
[20] = test system: Cavia porcellus; experiment: Effect on bleeding time when a dose of 1.4 ug/kg/min was administered to guinea pig; how it was run: as §1
[21] = test system: Cavia porcellus; experiment: Effect on bleeding time when a dose of 2.5 ug/kg/min was administered to guinea pig; how it was run: as §1
[22] = test system: Cavia porcellus; experiment: Effect on bleeding time when a dose of 2 ug/kg/min was administered to guinea pig; how it was run: as §1
[23] = test system: Cavia porcellus; experiment: Effect on bleeding time when a dose of 5 ug/kg/min was administered to guinea pig; how it was run: as §1
[24] = test system: Cavia porcellus; experiment: Effect on bleeding time when a dose of 5.0 ug/kg/min was administered to guinea pig; how it was run: as §1
[25] = test system: Cavia porcellus; experiment: Effect on bleeding time when a dose of 0.2 ug/kg/min was administered to guinea pig; how it was run: as §1
[26] = test system: Cavia porcellus; experiment: Effect on bleeding time when a dose of 3.0 ug/kg/min was administered to guinea pig; how it was run: as §1

N=C(N)Nc1ccc(C(=O)NCC[C@H]2C(=O)N(CC(=O)O)CCN2C(=O)CNC(=O)c2ccc(NC(=N)N)cc2)cc1
Dissociation ratio [1]: <10
BT [2]: 800
ID50 [3]: 0.88 µg/min/kg
IC50 [4]: 97 nM

COC(=O)C[C@H]1C(=O)N(CC(=O)O)CCN1C(=O)CNC(=O)c1ccc(C(=N)N)cc1
IC50 [5]: 32 nM
IC50 [6]: 31 nM
IC50 [7]: 29 nM
IC50 [8]: 31 nM
IC50 [9]: 46 nM
IC50 [10]: 43 nM
IC50 [11]: 31 nM

N=C(N)c1ccc(C(=O)NCC(=O)N2CCN(CC(=O)O)C(=O)[C@@H]2CCCNC(=O)CCCCCN)cc1
BT [12]: 780
Dissociation ratio [1]: <12
ID50 [3]: 0.86 µg/min/kg
IC50 [4]: 160 nM

N=C(N)Nc1ccc(C(=O)NCCC[C@H]2C(=O)N(CC(=O)O)CCN2C(=O)CNC(=O)c2ccc(NC(=N)N)cc2)cc1
IC50 [5]: 91 nM
IC50 [6]: 31 nM
IC50 [7]: 30 nM
IC50 [8]: 31 nM
IC50 [9]: 79 nM
IC50 [10]: 51 nM
Dissociation ratio [1]: >33
IC50 [11]: 59 nM
ID50 [3]: 0.18 µg/min/kg
BT [13]: 510
IC50 [4]: 51 nM

N=C(N)c1ccc(C(=O)NCC(=O)N2CCN(CC(=O)O)C(=O)[C@@H]2CNC(=O)c2ccc(C(=N)N)cc2)cc1
Dissociation ratio [1]: <6
BT [14]: >900
ID50 [3]: 0.72 µg/min/kg
IC50 [4]: 120 nM

N=C(N)c1ccc(C(=O)NCC[C@H]2C(=O)N(CC(=O)O)CCN2C(=O)CNC(=O)c2ccc(C(=N)N)cc2)cc1
Dissociation ratio [1]: <9
ID50 [3]: 0.91 µg/min/kg
IC50 [4]: 190 nM
BT [15]: 800

N=C(N)Nc1ccc(C(=O)NC[C@H]2C(=O)N(CC(=O)O)CCN2C(=O)CNC(=O)c2ccc(C(=N)N)cc2)cc1
Dissociation ratio [1]: 10
BT [16]: 660
ID50 [3]: 0.66 µg/min/kg
IC50 [4]: 85 nM

N=C(N)Nc1ccc(C(=O)NCC(=O)N2CCN(CC(=O)O)C(=O)[C@@H]2CNC(=O)c2ccc(NC(=N)N)cc2)cc1
BT [12]: 720
Dissociation ratio [1]: <10
ID50 [3]: 1 µg/min/kg
IC50 [4]: 140 nM

N=C(N)c1ccc(C(=O)NCCC[C@H]2C(=O)N(CC(=O)O)CCN2C(=O)CNC(=O)c2ccc(C(=N)N)cc2)cc1
Dissociation ratio [1]: 12
BT [17]: 660
ID50 [3]: 0.19 µg/min/kg
IC50 [4]: 37 nM

N=C(N)Cc1ccc(C(=O)NC[C@H]2C(=O)N(CC(=O)O)CCN2C(=O)CNC(=O)c2ccc(C(=N)N)cc2)cc1
Dissociation ratio [1]: <10
ID50 [3]: 0.42 µg/min/kg
IC50 [4]: 57 nM
BT [18]: 760

N=C(N)NCCCC(=O)NCCC[C@H]1C(=O)N(CC(=O)O)CCN1C(=O)CNC(=O)c1ccc(C(=N)N)cc1
BT [12]: 620
Dissociation ratio [1]: 21
ID50 [3]: 0.47 µg/min/kg
IC50 [4]: 88 nM

N=C(N)Nc1ccc(C(=O)NCCC[C@H]2C(=O)N(CC(=O)O)CCN2C(=O)CNC(=O)c2ccc(C(=N)N)cc2)cc1
BT [19]: 490
BT [20]: >900
Dissociation ratio [1]: 16
ID50 [3]: 0.087 µg/min/kg
IC50 [4]: 19 nM

N=C(N)Nc1ccc(C(=O)NCC[C@H]2C(=O)N(CC(=O)O)CCN2C(=O)CNC(=O)c2ccc(C(=N)N)cc2)cc1
BT [21]: 820
Dissociation ratio [1]: 21
ID50 [3]: 0.12 µg/min/kg
IC50 [4]: 37 nM
BT [22]: 410

COc1ccc(C[C@H](NC(=O)c2ccc(C(=N)N)cc2)C(=O)N2CCN(CC(=O)O)C(=O)[C@@H]2CCCNC(=O)c2ccc(C(=N)N)cc2)cc1
Dissociation ratio [1]: 10
ID50 [3]: 0.021 µg/min/kg
IC50 [4]: 23 nM

N=C(N)c1ccc(C(=O)NCC(=O)N2CCN(CC(=O)O)C(=O)[C@@H]2CCCNC(=O)CCCCN)cc1
BT [23]: 490
Dissociation ratio [1]: >5
ID50 [3]: 0.94 µg/min/kg
IC50 [4]: 210 nM

N=C(N)Cc1ccc(C(=O)NCCC[C@H]2C(=O)N(CC(=O)O)CCN2C(=O)CNC(=O)c2ccc(C(=N)N)cc2)cc1
Dissociation ratio [1]: 10
BT [14]: 620
ID50 [3]: 0.41 µg/min/kg
IC50 [4]: 67 nM

N=C(N)c1ccc(C(=O)NCCCC[C@H]2C(=O)N(CC(=O)O)CCN2C(=O)CNC(=O)c2ccc(C(=N)N)cc2)cc1
Dissociation ratio [1]: 6
BT [24]: 620
ID50 [3]: 0.79 µg/min/kg
IC50 [4]: 150 nM

COc1ccc(C[C@H](NC(=O)c2ccc(C(=N)N)cc2)C(=O)N2CCN(CC(=O)O)C(=O)[C@@H]2CCCCNC(=O)c2ccc(C(=N)N)cc2)cc1
Dissociation ratio [1]: <5
BT [25]: >900
ID50 [3]: 0.041 µg/min/kg
IC50 [4]: 12 nM

N=C(N)c1ccc(C(=O)NCC(=O)N2CCN(CC(=O)O)C(=O)[C@@H]2CCCNC(=O)c2ccc(CCN)cc2)cc1
BT [26]: 270
Dissociation ratio [1]: 11
ID50 [3]: 0.56 µg/min/kg
BT [13]: 860
IC50 [4]: 81 nM
